Assays:
SK-OV-3 cells [1] = experiment: Flow cytometry uptake with endocytic inhibitors; format: cell-based, human; settings: F′-PEpYLGLD:[W5R4C]–SeNPs 1:10, SK-OV-3, 2 h, 37 °C, n = 3
SK-OV-3 cells [2] = experiment: Confocal microscopy on live cells; format: cell-based, human; settings: F′-PEpYLGLD 5 μM with or without [W5R4C]–SeNPs 50 μM, SK-OV-3, 2 h, 37 °C
Outline: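 SK-OV-3 cells, maintained in EMEM with 10% FBS and 1% penicillin–streptomycin at 37 °C under 5% CO2, were grown overnight on coverslips (1 × 10^5 cells per well). Fluorescein-labelled peptide (5 μM), alone or with peptide-capped selenium nanoparticles (50 μM), was added in opti-MEM for 2 h at 37 °C. Slides were washed and nuclei were DAPI-stained. Fluorescence intensity was compared with probe alone, in triplicate.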

Molecule	effect on uptake of F′-PEpYLGLD loaded [W5R4C]–SeNPs (in words) (SK-OV-3 cells [1])	also measured
CCN(c1nc(N)c(C(=O)N=C(N)N)nc1Cl)C(C)C [EIA, 5-(N-ethyl-N-isopropyl)-amiloride]	–	inhibition of uptake of F′-PEpYLGLD loaded [W5R4C]–SeNPs (SK-OV-3 cells [1]): 40%
CCN(CC)CCCC(C)Nc1ccnc2cc(Cl)ccc12 (stereo not shown) [chloroquine]	did not significantly decrease	–
CN(C)CCCN1c2ccccc2Sc2ccc(Cl)cc21 [chlorpromazine]	did not significantly decrease	–
C[C@@H]1[C@H](O)[C@@H](C)/C=C/C=C/CC/C=C/C=C/C=C/C=C/C(O[C@H]2O[C@H](C)[C@@H](O)[C@H](N)[C@@H]2O)CC2O[C@](O)(CC(O)C(O)CCC(O)CC(O)CC(O)CC(=O)O[C@H]1C)CC(O)C2C(=O)O (stereo partly shown) [nystatin]	–	inhibition of uptake of F′-PEpYLGLD loaded [W5R4C]–SeNPs (SK-OV-3 cells [1]): 52%
[N-]=[N+]=[N-].[Na+] [sodium azide]	did not alter	–
F′-PEpYLGLD	–	intracellular fluorescence of F′-PEpYLGLD (confocal microscopy) (SK-OV-3 cells [2]): No green fluorescence
methyl-β-cyclodextrin	did not significantly decrease	–

From publication PMC4186687 (Molecular Pharmaceutics, 2014)
